Laboratory results: PMC4454367 (Environmental science & technology, 2015)
Values joined by “and” are separate entries in the source; they are usually repeats but may differ in a detail not shown here. Equal entries are not always repeated.

Experiments:
A. mexicanum AHR [1] = target: T1, A. mexicanum AHR (Ambystoma mexicanum, UniProt A0A0F6TLE0); assay: Transactivation; type: cell-based
T1 sequence (A0A0F6TLE0 1-853): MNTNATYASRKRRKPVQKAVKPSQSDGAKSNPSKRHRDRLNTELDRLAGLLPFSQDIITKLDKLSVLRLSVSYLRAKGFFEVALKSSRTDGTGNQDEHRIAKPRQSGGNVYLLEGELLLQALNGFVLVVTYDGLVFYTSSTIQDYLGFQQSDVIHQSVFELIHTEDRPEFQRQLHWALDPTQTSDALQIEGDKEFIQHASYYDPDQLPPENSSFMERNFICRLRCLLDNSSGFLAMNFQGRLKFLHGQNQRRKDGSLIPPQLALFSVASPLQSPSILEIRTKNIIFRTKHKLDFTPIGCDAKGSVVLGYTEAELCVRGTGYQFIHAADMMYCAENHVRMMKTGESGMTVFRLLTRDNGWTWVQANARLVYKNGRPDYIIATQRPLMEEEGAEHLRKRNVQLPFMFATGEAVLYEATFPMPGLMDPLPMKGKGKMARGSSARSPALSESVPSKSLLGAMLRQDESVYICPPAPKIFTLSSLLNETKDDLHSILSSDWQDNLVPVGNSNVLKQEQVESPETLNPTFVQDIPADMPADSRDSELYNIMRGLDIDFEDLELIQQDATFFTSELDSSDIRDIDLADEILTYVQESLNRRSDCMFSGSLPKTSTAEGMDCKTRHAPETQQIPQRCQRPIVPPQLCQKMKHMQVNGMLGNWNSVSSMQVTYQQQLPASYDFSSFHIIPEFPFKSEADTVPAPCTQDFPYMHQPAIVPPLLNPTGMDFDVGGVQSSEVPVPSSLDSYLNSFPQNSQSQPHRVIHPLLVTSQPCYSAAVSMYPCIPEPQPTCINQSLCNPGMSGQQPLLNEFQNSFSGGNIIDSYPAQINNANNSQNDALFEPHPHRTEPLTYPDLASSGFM

A. mexicanum AHR [2] = target: T1, A. mexicanum AHR; assay: Velocity sedimentation analysis of [3H]TCDD binding, A. mexicanum AHR; details: 2 nM [3H]TCDD, 18 h at 4°, sucrose gradients, in vitro synthesized AHR
Summary of the method: (§1)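 AHR made in vitro from pCMVTNT in a rabbit reticulocyte coupled transcription/translation system, diluted 1:1 in MEDMDG buffer (pH 7.5, molybdate, glycerol, DTT), incubated 18 h at 4° with 2 nM [1,6-3H]TCDD. Run on 10–30% sucrose gradients at 65,000 rpm for 90 min with [14C]catalase marker. Fractions scintillation-counted; specific binding is peak fractions minus empty-vector lysate. Three replicates, mean ± standard error.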

X. laevis AHR1β [3] = target: T2, X. laevis AHR1β (Xenopus laevis, UniProt Q4QY30); assay: Velocity sedimentation analysis of [3H]TCDD binding, X. laevis AHR1β; details: 2 nM [3H]TCDD, 18 h at 4°, sucrose gradients, in vitro synthesized AHR
T2 sequence (Q4QY30 1-834): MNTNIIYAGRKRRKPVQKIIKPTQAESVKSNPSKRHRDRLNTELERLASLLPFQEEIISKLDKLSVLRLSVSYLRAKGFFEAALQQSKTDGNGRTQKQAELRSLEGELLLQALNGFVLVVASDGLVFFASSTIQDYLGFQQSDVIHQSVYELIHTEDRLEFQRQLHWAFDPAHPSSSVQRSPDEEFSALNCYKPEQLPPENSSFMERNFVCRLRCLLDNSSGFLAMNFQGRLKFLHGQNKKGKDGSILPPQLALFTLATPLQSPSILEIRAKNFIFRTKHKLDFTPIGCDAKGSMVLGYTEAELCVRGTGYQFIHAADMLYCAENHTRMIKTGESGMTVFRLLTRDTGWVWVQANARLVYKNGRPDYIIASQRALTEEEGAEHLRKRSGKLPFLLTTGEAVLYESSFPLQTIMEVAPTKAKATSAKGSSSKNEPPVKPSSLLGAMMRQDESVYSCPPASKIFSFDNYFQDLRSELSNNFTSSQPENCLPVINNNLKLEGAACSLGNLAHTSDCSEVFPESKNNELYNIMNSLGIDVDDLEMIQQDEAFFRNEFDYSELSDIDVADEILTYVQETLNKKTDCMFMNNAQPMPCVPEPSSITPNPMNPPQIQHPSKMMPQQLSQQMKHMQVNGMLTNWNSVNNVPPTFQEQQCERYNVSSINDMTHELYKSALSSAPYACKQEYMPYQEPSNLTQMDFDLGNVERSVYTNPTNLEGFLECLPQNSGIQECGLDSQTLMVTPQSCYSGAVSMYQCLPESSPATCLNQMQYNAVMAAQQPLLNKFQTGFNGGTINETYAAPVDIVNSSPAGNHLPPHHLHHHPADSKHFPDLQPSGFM
Summary of the method: as §1

AHR2 from zebrafish = details: TCDD binding; cited from earlier work
X. laevis AHR1α = details: read-out: apparent Kd; TCDD binding; cited from earlier work
X. laevis AHR1β [4] = target: T2, X. laevis AHR1β; details: cited from earlier work
chicken AHR = details: TCDD binding; cited from earlier work
mouse AHR = details: TCDD binding; cited from earlier work
tern AHR = tern AHR (V325, A381) vs chicken AHR (I325, S381); cited from earlier work
[5] = test system: larvae of the tiger salamander; details: cited from earlier work
zebrafish = details: cited from earlier work
X. laevis AHR1β [6] = target: T2, X. laevis AHR1β; assay: Transactivation; type: cell-based

Question: For `Clc1cc2c(cc1Cl)Oc1cc(Cl)c(Cl)cc1O2` [TCDD, 2,3,7,8-tetrachlorodibenzo-p-dioxin], which “EC50 of A. mexicanum AHR relative to that of the mouse:frog chimera” value (A. mexicanum AHR [1]; TCDD 24 h, fold greater than chimeric AHR) is on record?
Answer: ~300 fold

Question: What about the “Specific [3H]TCDD binding peak relative to mouse AHR or chimeric AHR” value (A. mexicanum AHR [2]) of the same molecule?
Answer: one-tenth

Question: And the “Specific [3H]TCDD binding peak relative to mouse AHR or chimeric AHR” value (X. laevis AHR1β [3])?
Answer: approximately one-tenth

Question: What about the Kd (AHR2 from zebrafish) of the same molecule?
Answer: 1.1 nM

Question: And the Kd (X. laevis AHR1α)?
Answer: 47.2 nM

Question: And the “Kd (saturability of TCDD binding)” value (X. laevis AHR1β [4])?
Answer: unsaturable

Question: What about the Kd (chicken AHR) of the same molecule?
Answer: 0.8 nM

Question: What about the Kd (mouse AHR) of the same molecule?
Answer: 2.4 nM

Question: And the “TCDD affinity of tern AHR, fold lower than the chicken AHR” value (tern AHR)?
Answer: 7 fold

Question: What about the “nominal TCDD concentrations defined as sub-lethal” value [5] of the same molecule?
Answer: up to 3.0 μg/L and ≤ 9.3 nM

Question: And the LC100 (zebrafish)?
Answer: no more than 1.55 nM

Question: For `O=Cc1c2[nH]c3ccccc3c2cc2[nH]c3ccccc3c12` [FICZ, 6-formylindolo[3,2-b]carbazole], which EC50 (A. mexicanum AHR [1]) is on record?
Answer: 0.45 nM

Question: What about the “EC50 of axolotl AHR relative to that of the chimeric AHR” value (A. mexicanum AHR [1]; FICZ 3 h exposure, fold greater than chimeric AHR) of the same molecule?
Answer: about 45 fold

Question: And the EC50 (X. laevis AHR1β [6])?
Answer: 0.14 nM
